Values joined by “and” are separate entries in the source; they are usually repeats but may differ in a detail not shown here. Equal values may be shown once.
Tests used:
Format in all cases: functional
[1] = target: Hemoglobin HbA (Homo sapiens) (UniProt P69905+P68871); assay: Ratio of effect of compound on affinity of hemoglobin for oxygen to that of control
In short: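 Mean P50 with compound divided by mean P50 of the respective controls. P50 measured from O2-dissociation curves at 37 °C after 30 min in 0.1 M HEPES, pH 7.4, with hemoglobin at 12.5 ± 0.5 µM, in intact red cells or membrane-free hemoglobin.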

[2] = species: Homo sapiens; assay: Ability of 0.2 mM to reduce affinity of hemoglobin for oxygen is assessed from 50% partial pressure of oxygen in membrane free hemoglobin solution
In short: (§1)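 Membrane-free hemoglobin: erythrocytes washed five times in 0.15 M NaCl, lysed in 5 volumes of water, filtered through paper and then down to 0.22 µm. Compound dissolved in 0.1 M HEPES, pH 7.4, hemoglobin added to a final 12.5 ± 0.5 µM, incubated 30 min at 37 °C. P50 taken from the O2-dissociation curve. Initial screen at 1 mM in duplicate.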

[3] = species: Homo sapiens; assay: Ability of 0.2 mM to reduce affinity of hemoglobin for oxygen is assessed from 50% partial pressure of oxygen in intact red cells
In short: (§2)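 Intact red cells: 30-µL aliquots of fresh heparinized normal whole blood added to 5 mL of compound diluted in 0.1 M HEPES, pH 7.4; final hemoglobin 12.5 ± 0.5 µM by spectrophotometry. Equilibrated 30 min at 37 °C, then oxygenated in the instrument chamber. P50 (mmHg PO2 at 50% deoxygenation) read from the O2-dissociation curve. Initial screen at 1 mM in duplicate.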

[4] = species: Homo sapiens; assay: Ability of 0.5 mM to reduce affinity of hemoglobin for oxygen is assessed from 50% partial pressure of oxygen in membrane free hemoglobin solution; in short: as §1
[5] = species: Homo sapiens; assay: Ability of 0.5 mM to reduce affinity of hemoglobin for oxygen is assessed from 50% partial pressure of oxygen in intact red cells; in short: as §2
[6] = species: Homo sapiens; assay: Ability of 1 mM to reduce affinity of hemoglobin for oxygen is assessed from 50% partial pressure of oxygen in membrane free hemoglobin solution; in short: as §1
[7] = species: Homo sapiens; assay: Ability of 1 mM to reduce affinity of hemoglobin for oxygen is assessed from 50% partial pressure of oxygen in intact red cells; in short: as §2
[8] = species: Homo sapiens; assay: Ability of 1 mM compound to reduce affinity of hemoglobin for oxygen is assessed from 50% partial pressure of oxygen in intact red cells; in short: as §2
[9] = species: Homo sapiens; assay: Ability of 0.1 mM to reduce affinity of hemoglobin for oxygen is assessed from 50% partial pressure of oxygen in intact red cells; in short: as §2
[10] = species: Homo sapiens; assay: Ability of 0.1 mM to reduce affinity of hemoglobin for oxygen is assessed from 50% partial pressure of oxygen in membrane free hemoglobin solution; in short: as §1
[11] = species: Homo sapiens; assay: Ability of 0.05 mM to reduce affinity of hemoglobin for oxygen is assessed from 50% partial pressure of oxygen in membrane free hemoglobin solution; in short: as §1
[12] = species: Homo sapiens; assay: Ability of 0.05 mM to reduce affinity of hemoglobin for oxygen is assessed from 50% partial pressure of oxygen in intact red cells; in short: as §2
[13] = species: Homo sapiens; assay: Ability of 0.5 mm to reduce affinity of hemoglobin for oxygen is assessed from 50% partial pressure of oxygen in intact red cells; in short: as §2
[14] = species: Homo sapiens; assay: Ability of 1 mm to reduce affinity of hemoglobin for oxygen is assessed from 50% partial pressure of oxygen in intact red cells; in short: as §2

Chain of Hemoglobin HbA (Homo sapiens) (P68871 2-147 partner limits assumed): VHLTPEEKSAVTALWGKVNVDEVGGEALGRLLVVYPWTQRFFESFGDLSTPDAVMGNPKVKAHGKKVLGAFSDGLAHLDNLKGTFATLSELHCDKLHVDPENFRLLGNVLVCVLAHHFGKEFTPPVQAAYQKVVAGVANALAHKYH
Chain of Hemoglobin HbA (Homo sapiens) (P69905 2-142 limits assumed): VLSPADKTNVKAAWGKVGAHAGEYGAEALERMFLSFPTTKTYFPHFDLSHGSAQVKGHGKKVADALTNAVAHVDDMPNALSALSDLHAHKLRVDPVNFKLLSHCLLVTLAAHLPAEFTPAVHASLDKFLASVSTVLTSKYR

Row | Ratio [1] | Compound | P50 [4] [mmHg] | P50 [6] [mmHg] | P50 [8] [mmHg] | further results
1 | 2.46 [middle of 4 runs] | CC(C)(Oc1ccc(NC(=O)Nc2cccc(Cl)c2Cl)cc1)C(=O)O | 16 |  |  | P50 [2]: 12.5 mmHg; P50 [3]: 18.5 mmHg
2 | 5.43 [middle of 4 runs] | CC(C)(Oc1ccc(NC(=O)Nc2ccc(Cl)c([N+](=O)[O-])c2)cc1)C(=O)O | 30 | 43.5 |  | P50 [5]: 40 mmHg; P50 [7]: 52.5 mmHg
3 | 1.14 and 1.39 | CC(C)(Oc1ccc(NC(=N)Nc2ccc(Cl)cc2)cc1)C(=O)O |  | 9 | 16 | 
4 | 2.29 [middle of 4 runs] | CC(C)(Oc1ccc(NC(=O)Nc2ccc(Cl)c(Cl)c2)cc1)C(=O)O | 28.5 |  |  | P50 [5]: 23.5 mmHg; P50 [2]: 14.2 mmHg; P50 [3]: 15.5 mmHg
5 | 2.07 and 1 | COc1ccc(NC(=O)Nc2ccc(OC(C)(C)C(=O)O)cc2)cc1OC |  | 14.5 | 8.5 | 
6 | 5.35 [middle of 4 runs] | CC(C)(Oc1ccc(NC(=O)c2ccc(Cl)cc2)cc1)C(=O)O | 27 | 39 |  | P50 [7]: 37.5 mmHg and 19 mmHg
7 | 2 and 1.38 | CC(C)(Oc1ccc(NC(=O)Nc2ccc(F)cc2)cc1)C(=O)O |  | 18 | 12.5 | 
8 | 2.11 and 1.25 | COc1ccc(NC(=O)Nc2ccc(OC(C)(C)C(=O)O)cc2)cc1 |  | 19 | 12.5 | 
9 | 1.78 and 1.42 and 2.33 | CC(C)(Oc1ccc(CCNC(=O)c2cc(Cl)cc(Cl)c2)cc1)C(=O)O | 10 | 12.5 |  | P50 [5]: 17.75 mmHg; P50 [7]: 22.75 mmHg
10 | 2.7 and 1.64 | CC(C)(Oc1ccc(NC(=O)Nc2ccc(Cl)cc2)cc1)C(=O)O |  | 21.8 | 19.5 | 
11 | 1.63 [middle of 4 runs] | CC(C)(Oc1ccc(CCNC(=O)c2ccc(Cl)cc2)cc1)C(=O)O [BEZAFIBRATE] | 9 | 14.2 |  | P50 [5]: 14.5 mmHg; P50 [7]: 17 mmHg
12 | 1.14 and 1.36 | CC(C)(Oc1ccc(NC(=O)CNC(=O)c2ccc(Cl)cc2)cc1)C(=O)O |  | 8.5 | 12 | 
13 | 2.88 and 1.72 | Cc1ccc(NC(=O)Nc2ccc(OC(C)(C)C(=O)O)cc2)cc1 |  | 26 | 15.5 | 
14 | 1.14 and 1 | CC(C)(Oc1ccc(NC(=O)Nc2ccc(C(=O)O)cc2)cc1)C(=O)O |  | 8 | 9 | 
15 | 1.34 and 1.64 | CC(C)(Oc1ccc(NS(=O)(=O)Cc2ccccc2)cc1)C(=O)O |  | 9.16 | 11.5 | 
16 |  | CC(C)(Oc1ccc(NC(=O)Nc2cc(Cl)c(Cl)cc2Cl)cc1)C(=O)O |  |  |  | P50 [9]: 17.75 mmHg; P50 [2]: 16.8 mmHg; P50 [10]: 12 mmHg; P50 [11]: 9 mmHg; P50 [12]: 14.25 mmHg; P50 [3]: 31 mmHg
17 |  | CC(C)(Oc1ccc(NC(=O)Nc2cc(Cl)c(Cl)c(Cl)c2)cc1)C(=O)O |  |  |  | P50 [9]: 35 mmHg; P50 [2]: 57.2 mmHg; P50 [10]: 28.5 mmHg; P50 [11]: 16.2 mmHg; P50 [12]: 27.5 mmHg; P50 [3]: 60 mmHg
18 | 1.07 and 1.26 | CC(C)(Oc1ccc(CC(NC(=O)c2ccc(Cl)cc2)C(=O)O)cc1)C(=O)O (configuration not stated) |  | 7.5 | 12 | 
19 | 1.64 and 1.77 | CC(=O)Oc1ccc(NC(=O)Nc2ccc(OC(C)(C)C(=O)O)cc2)cc1 |  | 11.5 | 16 | 
20 | 3.61 and 4.21 | CC(C)(Oc1ccc(NC(=O)Nc2cc([N+](=O)[O-])ccc2Cl)cc1)C(=O)O |  | 23.5 | 40 | 

Row | Ratio [1] | Compound | P50 [4] [mmHg] | P50 [6] [mmHg] | P50 [8] [mmHg] | further results
21 | 2.3 and 2.15 | CC(C)(Oc1ccc(NC(=O)Nc2ccc(C=O)cc2)cc1)C(=O)O |  | 15 | 20.5 | 
22 | 2.15 and 1.05 | CC(C)(Oc1ccc(NC(=O)Nc2ccc3c(c2)OCO3)cc1)C(=O)O |  | 14 |  | P50 [7]: 9.5 mmHg
23 | 1.68 and 1.21 | CC(C)(Oc1ccc(NC(=O)Nc2ccc(O)cc2)cc1)C(=O)O |  | 11 | 8.5 | 
24 | 1.99 [middle of 4 runs] | CC(C)(Oc1ccc(NC(=O)Nc2cc(F)cc(F)c2)cc1)C(=O)O | 12.2 | 15.2 |  | P50 [5]: 15 mmHg; P50 [7]: 21 mmHg
25 | 1 and 1.26 | Cc1cc(C)c(NC(=O)Nc2ccc(OC(C)(C)C(=O)O)cc2)c(C)c1 |  | 6.5 | 12 | 
26 | 2.79 [middle of 4 runs] | CC(C)(Oc1ccc(NC(=O)Nc2ccc([N+](=O)[O-])cc2)cc1)C(=O)O | 13 | 19 |  | P50 [13]: 21 mmHg; P50 [14]: 26.5 mmHg
27 | 1.75 and 1.42 | CC(C)(Oc1ccc(NC(=O)Nc2ccccc2Cl)cc1)C(=O)O |  | 14.2 | 16.2 | 
28 | 1.61 and 1.27 | CCOC(=O)Nc1ccc(NC(=O)Nc2ccc(OC(C)(C)C(=O)O)cc2)cc1 |  | 10.5 | 11.5 | 
29 | 1.14 [middle of 4 runs] | O=C(O)COc1ccc(NC(=O)Nc2ccc(Cl)c(Cl)c2)cc1 | 10 |  |  | P50 [5]: 13 mmHg; P50 [2]: 8 mmHg; P50 [3]: 11.5 mmHg
30 | 1.42 and 1.05 | CC(C)(Oc1ccc(NC(=O)Nc2ccccc2)cc1)C(=O)O |  | 10 | 10 | 
31 | 2.04 [middle of 4 runs] | CC(C)(Oc1ccc(NC(=O)Nc2ccc(Cl)cc2Cl)cc1)C(=O)O | 15.5 |  |  | P50 [5]: 21.25 mmHg; P50 [2]: 9.75 mmHg; P50 [3]: 14.75 mmHg
32 | 1.27 and 1.84 | CC(C)(Oc1ccc(NC(=O)COc2ccc(Cl)cc2)cc1)C(=O)O |  | 9.25 | 17.5 | 
33 | 2.56 [middle of 4 runs] | CC(C)(Oc1ccc(NC(=O)Nc2cc(Cl)ccc2Cl)cc1)C(=O)O | 18 |  |  | P50 [5]: 23.75 mmHg; P50 [2]: 11.5 mmHg; P50 [3]: 15.83 mmHg
34 | 4.43 [middle of 4 runs] | CC(C)(Oc1ccc(NC(=O)Nc2cc(Cl)cc(Cl)c2)cc1)C(=O)O | 44.5 |  |  | P50 [5]: 51 mmHg; P50 [2]: 20.5 mmHg; P50 [3]: 22.75 mmHg
35 | 2.34 [middle of 4 runs] | CC(C)(Oc1ccc(NC(=O)c2cc(Cl)cc(Cl)c2)cc1)C(=O)O | 12.2 | 16 |  | P50 [5]: 19.66 mmHg; P50 [7]: 25.33 mmHg
36 | 1.91 and 1.42 | CC(C)(Oc1ccc(NC(=O)Nc2ccccc2O)cc1)C(=O)O |  | 12.5 | 10 | 
37 | 2.53 [middle of 4 runs] | Cc1ccc(NC(=O)Nc2ccc(OC(C)(C)C(=O)O)cc2)cc1C | 16.5 | 27.2 | 18.5 | P50 [5]: 14.5 mmHg
38 | 2.89 and 1.5 | CC(C)(Oc1ccc(NC(=O)Nc2cccc(Cl)c2)cc1)C(=O)O |  | 22 | 17.75 | 
39 | 1.64 and 1.05 | COc1cc(NC(=O)Nc2ccc(OC(C)(C)C(=O)O)cc2)cc(OC)c1OC |  | 11.5 | 9.5 | 
40 | 1 and 1.63 | CC(C)(Oc1ccc(-c2ccccc2)cc1)C(=O)O |  | 7 | 15.5 | 

Source: ChEMBL document CHEMBL1124654, “Synthesis and investigation of effects of 2-[4- [[(arylamino)carbonyl]amino]phenoxy]-2-methylpropionic acids on the affinity of hemoglobin for oxygen: structure-activity relationships” (1989)
